ChEMBL document CHEMBL4251667, “Ribemansides A and B, TRPC6 Inhibitors from Ribes manshuricum That Suppress TGF-β1-Induced Fibrogenesis in HK-2 Cells” (J Nat Prod, 2018)
Calls of active or inactive are those of the source. No cut-off for these calls is given here.

Assays:
HK-2 [1] = test: Inhibition of TGFbeta1-induced epithelial-mesenchymal transition in human HK2 cells assessed as reversal of spindle-like morphology measured after 36 hrs; type: functional, cell-based
In short: (§1)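 HK-2 cells kept in RPMI 1640 with 2 mg/mL NaHCO3, 10% FBS and 10 mM HEPES, then seeded at 6000 (96-well) or 40 000 (12-well) cells/well. Treated in serum-free medium with TGF-β1 (5 ng/mL), with or without test agent, for 36 h. Morphology scored as cell length/width ratio (n = 40). Run twice, each in duplicate.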

HK-2 [2] = test: Effect on basal alpha-SMA expression in human HK2 cells at 1 uM after 36 hrs by Western blot analysis; type: ADME, cell-based; details: hk-2, 36 h
HK-2 [3] = test: Effect on morphological changes in human HK2 cells at 1 uM measured after 36 hrs; type: ADME, cell-based; details: hk-2, 36 h
HK-2 [4] = test: Inhibition of TGFbeta1-induced epithelial-mesenchymal transition in human HK2 cells assessed as reduction in fibronectin release measured after 36 hrs by ELISA; type: functional, cell-based
HK-2 [5] = test: Inhibition of TGFbeta1-induced epithelial-mesenchymal transition in human HK2 cells assessed as reduction in alpha-SMA expression measured after 36 hrs by Western blot analysis; type: functional, cell-based
[6] = biological target: T1, Short transient receptor potential channel 6 (Mus musculus, UniProt Q61143); test: Inhibition of mouse TRPC6 expressed in HEK293 cells assessed as reduction in M085-induced intracellular calcium flux pretreated for 5 mins followed by M085 addition measured after 300 secs by Fluo-8AM dye based FLIPR assay; type: cell-based
T1 sequence (Q61143 whole entry): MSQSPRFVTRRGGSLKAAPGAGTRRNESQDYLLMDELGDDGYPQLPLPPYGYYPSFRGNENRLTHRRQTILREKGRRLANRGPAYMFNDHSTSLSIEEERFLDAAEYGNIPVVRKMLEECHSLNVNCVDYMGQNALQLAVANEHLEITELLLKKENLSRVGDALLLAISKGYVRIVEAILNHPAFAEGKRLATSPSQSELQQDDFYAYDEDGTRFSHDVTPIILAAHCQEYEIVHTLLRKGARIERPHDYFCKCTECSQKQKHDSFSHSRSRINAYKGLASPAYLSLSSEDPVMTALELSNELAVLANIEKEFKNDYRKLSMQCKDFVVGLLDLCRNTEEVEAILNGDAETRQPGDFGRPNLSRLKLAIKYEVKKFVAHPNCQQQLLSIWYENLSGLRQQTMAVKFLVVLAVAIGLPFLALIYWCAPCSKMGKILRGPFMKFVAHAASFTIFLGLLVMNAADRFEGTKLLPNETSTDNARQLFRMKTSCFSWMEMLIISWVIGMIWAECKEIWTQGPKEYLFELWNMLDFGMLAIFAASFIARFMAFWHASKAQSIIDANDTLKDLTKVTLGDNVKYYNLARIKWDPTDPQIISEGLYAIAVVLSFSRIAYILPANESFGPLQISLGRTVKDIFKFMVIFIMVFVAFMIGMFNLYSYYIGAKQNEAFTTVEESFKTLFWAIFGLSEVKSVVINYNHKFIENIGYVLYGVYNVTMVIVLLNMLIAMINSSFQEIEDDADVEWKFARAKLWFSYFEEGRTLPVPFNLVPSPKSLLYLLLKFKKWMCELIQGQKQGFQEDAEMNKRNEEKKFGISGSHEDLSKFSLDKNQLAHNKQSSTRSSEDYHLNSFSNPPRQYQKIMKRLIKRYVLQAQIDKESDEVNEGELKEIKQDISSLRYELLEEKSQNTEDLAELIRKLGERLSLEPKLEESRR
In short: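 HEK-293 cells stably expressing mouse TRPC6, on poly-D-lysine plates (~20 000 cells/well), cultured 6 h. Loaded with 4 μM Fluo-8/AM for 45 min, washed. FLIPR read: baseline 30 s, then compound or vehicle 5 min, then M085 (1 μM). Signal expressed as F/F0; AUC over 300 s after M085 used for concentration–response. Twice, each in triplicate.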

HK-2 [7] = test: Inhibition of TGFbeta1-induced epithelial-mesenchymal transition in human HK2 cells assessed as reversal of spindle-like morphology at 30 uM measured after 36 hrs; type: functional, cell-based; in short: as §1
HK-2 [8] = test: Inhibition of TGFbeta1-induced epithelial-mesenchymal transition in human HK2 cells assessed as reduction in fibronectin release at 30 uM measured after 36 hrs by ELISA; type: functional, cell-based
HK-2 [9] = test: Inhibition of TGFbeta1-induced epithelial-mesenchymal transition in human HK2 cells assessed as reduction in alpha-SMA expression at 30 uM measured after 36 hrs by Western blot analysis; type: functional, cell-based

| Structure (SMILES) | inhibition (HK-2 [1]) | Activity (HK-2 [2]) | Activity (HK-2 [3]) | inhibition (HK-2 [4]) | inhibition (HK-2 [5]) | IC50 [6] | inhibition (HK-2 [7]) | inhibition (HK-2 [8]) | inhibition (HK-2 [9]) |
| --- | --- | --- | --- | --- | --- | --- | --- | --- | --- |
| Cl.Cl.N#Cc1ccc(O[C@@H]2c3ccccc3C[C@H]2N2CCC[C@@H](N)C2)c(Cl)c1 | Dose-dependent effect | Non-Toxic | Non-Toxic | Dose-dependent effect | Dose-dependent effect | – | – | – | – |
| N#C/C(=C\CO)CO[C@@H]1O[C@H](COC(=O)c2ccc(O)cc2)[C@@H](O)[C@H](O)[C@H]1O | – | – | – | – | – | 24.5 µM | Active | Active | Active |
| COc1cc(C(=O)OC[C@H]2O[C@@H](OC/C(C#N)=C/CO)[C@H](O)[C@@H](O)[C@@H]2O)ccc1O | – | – | – | – | – | 25.6 µM | Active | Active | Active |
